Measured values: ChEMBL document CHEMBL1148431, “Structure-activity relationships of novel potent MurF inhibitors” (Bioorg Med Chem Lett, 2004)
pIC50: −log10 of the molar value.

Target: T1, UDP-N-acetylmuramoylalanine-D-glutamyl-lysine-D-alanyl-D-alanine ligase (Streptococcus pneumoniae R6, UniProt Q8DNV6)
T1 sequence (Q8DNV6 whole entry): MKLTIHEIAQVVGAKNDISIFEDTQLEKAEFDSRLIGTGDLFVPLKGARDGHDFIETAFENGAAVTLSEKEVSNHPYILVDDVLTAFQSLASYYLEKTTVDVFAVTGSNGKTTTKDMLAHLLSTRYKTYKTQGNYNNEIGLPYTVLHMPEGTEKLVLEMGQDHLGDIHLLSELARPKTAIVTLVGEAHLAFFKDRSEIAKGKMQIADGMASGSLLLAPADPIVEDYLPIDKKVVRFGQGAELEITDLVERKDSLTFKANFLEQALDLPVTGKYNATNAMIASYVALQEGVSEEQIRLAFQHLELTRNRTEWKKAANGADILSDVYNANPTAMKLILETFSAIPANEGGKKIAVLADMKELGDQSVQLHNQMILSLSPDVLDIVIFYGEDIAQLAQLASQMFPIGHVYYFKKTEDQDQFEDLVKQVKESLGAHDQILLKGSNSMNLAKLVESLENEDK
Test: Antibacterial activity against UDP-MurNAc-pentapeptide synthetase from Streptococcus pneumoniae.
Outline: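 Activity was read as radiolabeled free phosphate released. IC50 was read graphically from four-point concentration plots spanning it. Each point is the mean of at least two determinations, and each IC50 the mean of at least two independent plots.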

Compound	pIC50
N#Cc1c(NC(=O)c2cc(S(=O)(=O)N3CCOCC3)c(Cl)cc2Cl)sc2c1CCC(c1ccc(O)cc1)C2 (centres undefined)	7.66
CCN(CC)S(=O)(=O)c1ccc(Cl)c(C(=O)Nc2sc3c(c2CN)CCC3)c1	< 4.00
CCN(CC)S(=O)(=O)c1ccc(Cl)c(C(=O)Nc2sc3c(c2C(N)=O)CCC3)c1	4.18
CCN(CC)S(=O)(=O)c1cc(C(=O)Nc2sc3c(c2C#N)CCC(c2ccc(O)cc2)C3)c(Cl)cc1Cl (centres undefined)	7.17
N#Cc1c(NC(=O)c2cc(S(=O)(=O)N3CCOCC3)c(Cl)cc2Cl)sc2c1CCCC2	6.00
CN(C)CCCNc1ccc(S(=O)(=O)N2CCOCC2)cc1C(=O)Nc1sc2c(c1C#N)CCC2	4.13
N#Cc1c(NC(=O)c2cccc(S(=O)(=O)N3CCOCC3)c2)sc2c1CCC2	< 4.00
N#Cc1c(NC(=O)c2cc(S(=O)(=O)N3CCOCC3)c(NCCCO)cc2Cl)sc2c1CCC2	< 4.00
CCOC(=O)c1c(NC(=O)c2cc(S(=O)(=O)N(CC)CC)ccc2Cl)sc2c1CCC2	< 4.00
CNc1cc(Cl)c(C(=O)Nc2sc3c(c2C#N)CCC3)cc1S(=O)(=O)N1CCOCC1	4.21
CCN(CC)S(=O)(=O)c1ccc(Cl)c(C(=O)Nc2sc3c(c2C#N)CCC3)c1	5.10
CN(C)CCCNc1cc(Cl)c(C(=O)Nc2sc3c(c2C#N)CCC3)cc1S(=O)(=O)N1CCOCC1	< 4.00
CCOC(=O)C1CCc2c(sc(NC(=O)c3cc(S(=O)(=O)N(CC)CC)ccc3Cl)c2C#N)C1 (centres undefined)	5.22
CN(C)CCCNS(=O)(=O)c1ccc(Cl)c(C(=O)Nc2sc3c(c2C#N)CCC3)c1	< 4.00
CCN(CC)S(=O)(=O)c1ccc(Cl)c(C(=O)Nc2sc3c(c2CNC(C)=O)CCC3)c1	< 4.00
CCN(CC)S(=O)(=O)c1cc(C(=O)Nc2sc3c(c2C#N)CCC3)c(Cl)cc1Cl	5.28
CCN(CC)S(=O)(=O)c1ccc(Cl)c(C(=O)N(C)c2sc3c(c2C#N)CCC3)c1	< 4.00

Compound	pIC50
N#Cc1c(NC(=O)c2cc(S(=O)(=O)N3CCOCC3)ccc2Cl)sc2c1CCC2	5.05
CNS(=O)(=O)c1ccc(Cl)c(C(=O)Nc2sc3c(c2C#N)CCC3)c1	4.82
CCN(CC)S(=O)(=O)c1ccc(Cl)c(C(=O)Nc2sc3c(c2C#N)CCCCC3)c1	5.47
CCN(CC)S(=O)(=O)c1ccc(Cl)c(C(=O)Nc2sc3c(c2C#N)CCC(c2ccc(O)cc2)C3)c1 (centres undefined)	7.27
CC(COc1ccc(S(=O)(=O)N2CCOCC2)cc1C(=O)Nc1sc2c(c1C#N)CCC2)c1ccccc1 (centres undefined)	< 4.00
N#Cc1c(NC(=O)c2cc(S(=O)(=O)N3CCOCC3)c(Cl)cc2Cl)sc2c1CCC2	6.52
CCOc1ccc(S(=O)(=O)N2CCOCC2)cc1C(=O)Nc1sc2c(c1C#N)CCC2	< 4.00
CN(C)c1ccc(S(=O)(=O)N2CCOCC2)cc1C(=O)Nc1sc2c(c1C#N)CCC2	< 4.00
N#Cc1c(NC(=O)c2cc(S(=O)(=O)N3CCOCC3)c(F)cc2Cl)sc2c1CCC2	5.19
CCN(CC)S(=O)(=O)c1ccc(Cl)c(C(=O)Nc2sc3c(c2C#N)CCCC3)c1	5.85
N#Cc1c(NC(=O)c2cc(S(=O)(=O)N3CCOCC3)ccc2Cl)sc2c1CCCC2	5.77
N#Cc1c(NC(=O)c2cc(S(=O)(=O)N3CCOCC3)ccc2Br)sc2c1CCC2	5.38
N#Cc1c(NC(=O)c2cc(S(=O)(=O)Nc3ccccc3)ccc2Cl)sc2c1CCC2	4.59
CCN(CC)S(=O)(=O)c1ccc(Cl)c(CNc2sc3c(c2C#N)CCC3)c1	< 4.00
N#Cc1c(NC(=O)c2cc(S(=O)(=O)N3CCOCC3)ccc2Cl)sc2c1CCCCC2	5.38
N#Cc1c(NC(=O)c2cc(S(=O)(=O)N3CCOCC3)c(Cl)cc2Cl)sc2c1CCC(c1ccccc1)C2 (centres undefined)	7.15
CCN(CC)S(=O)(=O)c1ccc(Cl)c(C(C)Nc2sc3c(c2C#N)CCC3)c1 (centres undefined)	< 4.00
